Measured values reported in ChEMBL document CHEMBL5260843 (J Med Chem, 2019).
Activity calls are given as the source filed them. No cut-off for these calls is given here.

Key:
[1] = target: T1, DCN1-like protein 1/NEDD8-conjugating enzyme Ubc12 (Homo sapiens, UniProt Q96GG9); test: Inhibition of GST-tagged DCN1 PONY domain (unknown origin)/human N-terminal acetylated UBC12 (1 to 12 residues) protein-protein interaction incubated for 1 hr by HTRF analysis; assay type: protein assay
MGC-803 [2] = test: Induction of ROS generation in human MGC-803 cells at 0.3 uM incubated for 24 hrs by DCFH-DA staining based flow cytometry analysis (reference value: 2%); assay type: functional
MGC-803 [3] = test: Induction of ROS generation in human MGC-803 cells at 1 uM incubated for 24 hrs by DCFH-DA staining based flow cytometry analysis (reference value: 2%); assay type: functional
MGC-803 [4] = test: Induction of ROS generation in human MGC-803 cells at 3 uM incubated for 24 hrs by DCFH-DA staining based flow cytometry analysis (reference value: 2%); assay type: functional
[5] = target: T1, DCN1-like protein 1/NEDD8-conjugating enzyme Ubc12; test: Inhibition of biotinylated DCN1 PONY domain (unknown origin)/human N-terminal acetylated UBC12 (1 to 12 residues) protein-protein interaction incubated for 1 hr by TR-FRET analysis; assay type: protein assay
MGC-803 [6] = test: Induction of ROS generation in human MGC-803 cells at 3 uM incubated for 24 hrs by DCFH-DA staining based flow cytometry analysis (reference value: 1.2%); assay type: functional
MGC-803 [7] = test: Inhibition of cullin2 neddylation in UBC/DCN1 overactivated human MGC-803 cells at 0.3 to 10 uM incubated for 24 hrs by Western blot analysis; assay type: cell-based; details: dose 0.3-10 µM
How it was run: (§1)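 Cells in 6-well plates were exposed to compound for 24 h. MGC-803 were grown in DMEM and KYSE70 in RPMI 1640, both with 10% FBS at 37 °C and 5% CO2. Lysates were made in RIPA with protease inhibitors and quantified by BCA. 30 μg protein was run on 8% SDS-PAGE and blotted to nitrocellulose. Primary antibodies were applied overnight at 4 °C, then HRP secondaries, with ECL and film detection. GAPDH was the loading control. Run three times.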

Cullin-4A (Homo sapiens) [8] = target: Cullin-4A (Homo sapiens) (UniProt Q13619); test: Inhibition of cullin4A neddylation in UBC/DCN1 overactivated human MGC-803 cells at 0.3 to 10 uM incubated for 24 hrs by Western blot analysis; assay type: cell-based; details: dose 0.3-10 µM; how it was run: as §1
Sequence of Cullin-4A (Homo sapiens) (Q13619 whole entry): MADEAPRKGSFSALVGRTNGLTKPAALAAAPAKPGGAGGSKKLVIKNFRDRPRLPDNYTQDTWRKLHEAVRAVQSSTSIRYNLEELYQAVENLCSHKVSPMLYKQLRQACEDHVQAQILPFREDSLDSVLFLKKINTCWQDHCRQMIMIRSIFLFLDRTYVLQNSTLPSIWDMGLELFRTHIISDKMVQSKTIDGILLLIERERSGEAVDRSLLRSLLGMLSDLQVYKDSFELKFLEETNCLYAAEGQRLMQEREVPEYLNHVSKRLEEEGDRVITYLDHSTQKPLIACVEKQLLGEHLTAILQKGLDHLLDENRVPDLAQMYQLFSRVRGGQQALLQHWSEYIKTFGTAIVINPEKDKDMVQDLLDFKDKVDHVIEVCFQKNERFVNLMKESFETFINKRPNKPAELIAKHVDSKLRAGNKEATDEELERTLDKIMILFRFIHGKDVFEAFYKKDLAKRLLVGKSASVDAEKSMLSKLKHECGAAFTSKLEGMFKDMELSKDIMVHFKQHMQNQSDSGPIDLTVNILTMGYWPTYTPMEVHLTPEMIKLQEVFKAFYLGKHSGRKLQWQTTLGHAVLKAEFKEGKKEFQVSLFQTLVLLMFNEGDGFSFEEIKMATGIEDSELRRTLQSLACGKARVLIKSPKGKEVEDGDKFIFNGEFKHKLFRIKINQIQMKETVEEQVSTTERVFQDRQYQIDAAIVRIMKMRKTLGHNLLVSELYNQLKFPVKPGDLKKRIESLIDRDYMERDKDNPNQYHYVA

Cullin-5 (Homo sapiens) [9] = target: T2, Cullin-5 (Homo sapiens) (UniProt Q93034); test: Inhibition of cullin5 neddylation in UBC/DCN1 overactivated human MGC-803 cells at 0.3 to 10 uM incubated for 24 hrs by Western blot analysis; assay type: cell-based; details: dose 0.3-10 µM; how it was run: as §1
T2 sequence (whole entry): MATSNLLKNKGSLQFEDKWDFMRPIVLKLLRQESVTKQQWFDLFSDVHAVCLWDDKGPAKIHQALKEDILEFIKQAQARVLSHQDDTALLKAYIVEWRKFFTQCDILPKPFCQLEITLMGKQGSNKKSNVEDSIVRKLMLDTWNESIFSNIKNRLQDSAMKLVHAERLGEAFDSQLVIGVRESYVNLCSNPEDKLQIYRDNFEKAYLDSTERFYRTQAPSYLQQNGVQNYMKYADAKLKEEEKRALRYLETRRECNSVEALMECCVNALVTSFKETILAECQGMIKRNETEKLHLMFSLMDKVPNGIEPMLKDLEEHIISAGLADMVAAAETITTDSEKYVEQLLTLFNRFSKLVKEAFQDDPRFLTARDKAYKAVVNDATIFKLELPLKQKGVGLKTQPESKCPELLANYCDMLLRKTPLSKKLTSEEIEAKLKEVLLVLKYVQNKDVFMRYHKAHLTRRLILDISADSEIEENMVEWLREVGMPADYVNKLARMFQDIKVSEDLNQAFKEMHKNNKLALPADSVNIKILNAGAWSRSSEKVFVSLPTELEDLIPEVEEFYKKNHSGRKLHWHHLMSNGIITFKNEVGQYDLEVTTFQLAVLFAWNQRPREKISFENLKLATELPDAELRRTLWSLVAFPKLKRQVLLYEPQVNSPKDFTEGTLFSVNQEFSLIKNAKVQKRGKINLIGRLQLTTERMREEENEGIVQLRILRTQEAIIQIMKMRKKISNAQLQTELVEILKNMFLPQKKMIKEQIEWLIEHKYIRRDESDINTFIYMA

Cullin-1 (Homo sapiens) [10] = target: Cullin-1 (Homo sapiens) (UniProt Q13616); test: Inhibition of cullin1 neddylation in UBC/DCN1 overactivated human MGC-803 cells at 0.3 to 10 uM incubated for 24 hrs by Western blot analysis; assay type: cell-based; details: dose 0.3-10 µM; how it was run: as §1
Sequence of Cullin-1 (Homo sapiens) (Q13616 whole entry): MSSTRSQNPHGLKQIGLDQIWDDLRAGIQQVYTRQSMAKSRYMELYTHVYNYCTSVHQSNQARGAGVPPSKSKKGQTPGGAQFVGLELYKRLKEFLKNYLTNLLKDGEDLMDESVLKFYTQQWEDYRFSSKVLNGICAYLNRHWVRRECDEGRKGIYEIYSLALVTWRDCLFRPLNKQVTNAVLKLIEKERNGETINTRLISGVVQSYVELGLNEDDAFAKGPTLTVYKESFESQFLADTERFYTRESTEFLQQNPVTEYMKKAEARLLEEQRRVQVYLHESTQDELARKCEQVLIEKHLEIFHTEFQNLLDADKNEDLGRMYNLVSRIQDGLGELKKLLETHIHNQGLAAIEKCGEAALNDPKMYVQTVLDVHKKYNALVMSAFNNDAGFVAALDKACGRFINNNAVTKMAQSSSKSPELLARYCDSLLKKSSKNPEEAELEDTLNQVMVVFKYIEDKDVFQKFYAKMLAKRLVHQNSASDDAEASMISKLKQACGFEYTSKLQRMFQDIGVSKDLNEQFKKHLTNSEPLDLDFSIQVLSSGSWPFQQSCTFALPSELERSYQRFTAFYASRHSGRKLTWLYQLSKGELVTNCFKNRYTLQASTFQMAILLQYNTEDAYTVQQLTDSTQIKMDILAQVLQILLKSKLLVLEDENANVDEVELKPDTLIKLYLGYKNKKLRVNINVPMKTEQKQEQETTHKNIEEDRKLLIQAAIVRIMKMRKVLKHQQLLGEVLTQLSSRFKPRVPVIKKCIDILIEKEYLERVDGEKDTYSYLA

MGC-803 [11] = test: Induction of NRF2 accumulation in human MGC-803 cells 0.01 to 10 uM incubated for 24 hrs by Western blot analysis; assay type: functional, cell-based; details: dose 0.01-10 µM; how it was run: as §1
MGC-803 [12] = test: Induction of ROS generation in human MGC-803 cells at 0.3 uM incubated for 24 hrs by DCFH-DA staining based flow cytometry analysis (reference value: 1.2%); assay type: functional
MGC-803 [13] = test: Induction of ROS generation in human MGC-803 cells at 1 uM incubated for 24 hrs by DCFH-DA staining based flow cytometry analysis (reference value: 1.2%); assay type: functional
Cullin-4B (Homo sapiens) [14] = target: Cullin-4B (Homo sapiens) (UniProt Q13620); test: Inhibition of cullin4B neddylation in UBC/DCN1 overactivated human MGC-803 cells at 0.3 to 10 uM incubated for 24 hrs by Western blot analysis; assay type: cell-based; details: dose 0.3-10 µM; how it was run: as §1
Sequence of Cullin-4B (Homo sapiens) (Q13620 whole entry): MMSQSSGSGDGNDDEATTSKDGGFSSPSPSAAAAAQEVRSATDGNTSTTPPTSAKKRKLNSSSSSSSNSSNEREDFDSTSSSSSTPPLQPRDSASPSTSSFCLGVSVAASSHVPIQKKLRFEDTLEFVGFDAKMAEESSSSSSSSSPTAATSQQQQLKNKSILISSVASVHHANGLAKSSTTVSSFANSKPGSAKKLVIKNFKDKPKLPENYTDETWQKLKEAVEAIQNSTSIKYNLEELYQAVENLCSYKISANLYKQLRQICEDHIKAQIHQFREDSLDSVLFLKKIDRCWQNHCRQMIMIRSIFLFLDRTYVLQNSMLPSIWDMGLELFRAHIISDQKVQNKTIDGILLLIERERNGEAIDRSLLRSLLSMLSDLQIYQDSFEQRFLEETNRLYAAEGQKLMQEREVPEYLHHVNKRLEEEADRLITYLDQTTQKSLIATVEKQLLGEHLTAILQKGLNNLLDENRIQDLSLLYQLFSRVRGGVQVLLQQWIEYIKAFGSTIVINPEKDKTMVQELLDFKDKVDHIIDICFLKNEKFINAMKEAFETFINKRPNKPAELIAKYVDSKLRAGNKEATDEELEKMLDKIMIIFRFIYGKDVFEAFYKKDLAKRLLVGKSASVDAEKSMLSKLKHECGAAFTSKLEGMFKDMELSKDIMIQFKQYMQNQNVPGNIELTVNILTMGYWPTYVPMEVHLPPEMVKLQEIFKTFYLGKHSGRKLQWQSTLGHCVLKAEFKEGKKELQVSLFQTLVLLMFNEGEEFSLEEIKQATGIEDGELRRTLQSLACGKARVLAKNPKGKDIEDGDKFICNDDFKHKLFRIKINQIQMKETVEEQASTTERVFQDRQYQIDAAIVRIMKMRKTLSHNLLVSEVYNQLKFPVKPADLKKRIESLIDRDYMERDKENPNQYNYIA

MGC-803 [15] = test: Inhibition of cullin3 neddylation in UBC/DCN1 overactivated human MGC-803 cells incubated for 24 hrs by Western blot analysis; assay type: cell-based; how it was run: as §1
Cullin-4A (Homo sapiens) [16] = target: Cullin-4A (Homo sapiens) (UniProt Q13619); test: Inhibition of cullin4A neddylation in UBC/DCN1 overactivated human MGC-803 cells at 1 uM incubated for 24 hrs by Western blot analysis; assay type: cell-based; how it was run: as §1
MGC-803 [17] = test: Inhibition of cullin2 neddylation in UBC/DCN1 overactivated human MGC-803 cells at 1 uM incubated for 24 hrs by Western blot analysis; assay type: cell-based; how it was run: as §1
MGC-803 [18] = test: Inhibition of cullin3 neddylation in UBC/DCN1 overactivated human MGC-803 cells at 1 uM incubated for 24 hrs by Western blot analysis; assay type: cell-based; how it was run: as §1
Cullin-1 (Homo sapiens) [19] = target: Cullin-1 (Homo sapiens) (UniProt Q13616); test: Inhibition of cullin1 neddylation in UBC/DCN1 overactivated human MGC-803 cells at 1 uM incubated for 24 hrs by Western blot analysis; assay type: cell-based; how it was run: as §1
Cullin-5 (Homo sapiens) [20] = target: T2, Cullin-5 (Homo sapiens); test: Inhibition of cullin5 neddylation in UBC/DCN1 overactivated human MGC-803 cells at 1 uM incubated for 24 hrs by Western blot analysis; assay type: cell-based; how it was run: as §1
Cullin-4B (Homo sapiens) [21] = target: Cullin-4B (Homo sapiens) (UniProt Q13620); test: Inhibition of cullin4B neddylation in UBC/DCN1 overactivated human MGC-803 cells at 1 uM incubated for 24 hrs by Western blot analysis; assay type: cell-based; how it was run: as §1
MGC-803 [22] = test: Induction of p21 accumulation in human MGC-803 cells 0.03 to 3 uM incubated for 24 hrs by Western blot analysis; assay type: functional, cell-based; details: dose 0.03-3 µM; how it was run: as §1
MGC-803 [23] = test: Induction of NRF2 accumulation in human MGC-803 cells 0.03 to 3 uM incubated for 24 hrs by Western blot analysis; assay type: functional, cell-based; details: dose 0.03-3 µM; how it was run: as §1
MGC-803 [24] = test: Induction of p27 accumulation in human MGC-803 cells 0.03 to 3 uM incubated for 24 hrs by Western blot analysis; assay type: functional, cell-based; details: dose 0.03-3 µM; how it was run: as §1

T1 sequence (Q96GG9 whole entry, the tested form may be a part): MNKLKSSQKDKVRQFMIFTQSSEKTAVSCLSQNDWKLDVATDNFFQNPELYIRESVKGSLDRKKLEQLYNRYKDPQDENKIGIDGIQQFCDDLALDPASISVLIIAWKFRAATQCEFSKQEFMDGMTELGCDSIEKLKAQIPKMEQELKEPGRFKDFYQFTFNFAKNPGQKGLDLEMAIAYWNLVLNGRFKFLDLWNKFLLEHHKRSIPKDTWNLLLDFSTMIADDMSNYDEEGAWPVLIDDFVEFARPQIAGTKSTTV
T1 sequence (P61081 whole entry, further chain, the tested form may be a part): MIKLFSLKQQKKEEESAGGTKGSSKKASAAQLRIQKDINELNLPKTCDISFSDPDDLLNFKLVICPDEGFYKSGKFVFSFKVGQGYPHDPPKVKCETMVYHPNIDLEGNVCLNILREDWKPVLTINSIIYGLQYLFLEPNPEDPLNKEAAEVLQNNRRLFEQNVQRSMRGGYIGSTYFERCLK

Cc1cc(Sc2nnnn2CCN(C)C)n2nc(SCc3ccc(C(F)(F)F)cc3)nc2n1
IC50 [1]: 186 nM

CCCSc1nc2nc(C)cc(Sc3nnnn3CCN(C)C)n2n1
IC50 [1]: 214 nM

CN(C)CCn1nnnc1Sc1cc(-c2ccccc2)nc2nc(SCc3ccccc3)nn12
IC50 [1]: 290 nM

Cc1cc(Sc2nnnn2CCN(C)C)n2nccc2n1
IC50 [1]: 4210 nM

Cc1ccc(CSc2nc3nc(C)cc(Sc4nnnn4CCN(C)C)n3n2)cc1
IC50 [1]: 78 nM

CCCCN1CCC(N(Cc2ccccc2)C(=O)Nc2ccc(Cl)c(Cl)c2)CC1
Activity (MGC-803 [2]): 0.7% | Activity (MGC-803 [3]): 0.5% | Activity (MGC-803 [4]): 0.2% | IC50 [5]: 60 nM

Cc1cc(Sc2nnnn2CCN(C)C)n2nc(SCc3ccccc3[N+](=O)[O-])nc2n1
IC50 [1]: 24 nM

Cc1cc(Sc2nnnn2CCN(C)C)n2nc(SCc3cccc(Br)c3)nc2n1
IC50 [1]: 195 nM

Cc1cc(Sc2nnnn2CCN(C)C)n2nc(SCc3ccc(F)c(Cl)c3)nc2n1
IC50 [1]: 22 nM

CCC(=O)N[C@@H](Cc1nc2ccc(C(C)C)cc2s1)C(=O)N[C@H](CNC(=O)CCN1CCOCC1)C1CCCCC1
Activity (MGC-803 [6]): 1.3% | inhibition (MGC-803 [7]): inactive | inhibition (Cullin-4A (Homo sapiens) [8]): inactive | inhibition (Cullin-5 (Homo sapiens) [9]): inactive | inhibition (Cullin-1 (Homo sapiens) [10]): inactive | Activity (MGC-803 [11]): Active | Activity (MGC-803 [12]): 1.3% | Activity (MGC-803 [13]): 0.7% | inhibition (Cullin-4B (Homo sapiens) [14]): inactive | inhibition (MGC-803 [15]): Dose-Dependent Effect

CN(C)CCn1nnnc1Sc1ncnc2ccsc12
IC50 [1]: > 50000 nM

COCCOc1cc2ncnc(Sc3nnnn3CCN(C)C)c2cc1OCCOC
IC50 [1]: > 50000 nM

CN(C)CCn1nnnc1Sc1cc(C2CC2)nc2ncnn12
IC50 [1]: 127 nM

Cc1cc(Sc2nnnn2CCN(C)C)n2nc(SCc3ccccc3Br)nc2n1
IC50 [1]: 824 nM

Cc1cc(Sc2nnnn2CCN(C)C)n2nc(SC(C)C)nc2n1
IC50 [1]: 268 nM

Cc1cc(Sc2nnnn2CCN(C)C)n2nc(SCc3ccc([N+](=O)[O-])cc3)nc2n1
IC50 [1]: 39 nM

Cn1nnnc1Sc1cc(-c2ccccc2)nc2ncnn12
IC50 [1]: 5820 nM

CN(C)CCn1nnnc1Sc1cc(-c2ccccc2)nc2ncnn12
IC50 [1]: 130 nM

NS(=O)(=O)OC[C@@H]1C[C@@H](n2ccc3c(N[C@H]4CCc5ccccc54)ncnc32)C[C@@H]1O
inhibition (Cullin-4A (Homo sapiens) [16]): Active | inhibition (MGC-803 [17]): Active | inhibition (MGC-803 [18]): Active | inhibition (Cullin-1 (Homo sapiens) [19]): Active | inhibition (Cullin-5 (Homo sapiens) [20]): Active | inhibition (Cullin-4B (Homo sapiens) [21]): Active | Activity (MGC-803 [22]): Active | Activity (MGC-803 [23]): Active | Activity (MGC-803 [24]): Active

Cc1cc(Sc2nnnn2CCN(C)C)n2nc(SCc3ccc(F)cc3)nc2n1
IC50 [1]: 16 nM

CCc1cc(Sc2nnnn2CCN(C)C)n2nc(SCc3ccccc3)nc2n1
IC50 [1]: 352 nM

C#CCSc1nc2nc(C)cc(Sc3nnnn3CCN(C)C)n2n1
IC50 [1]: 67 nM

Cc1cc(Sc2nnnn2CCN(C)C)n2nc(SCc3csc4ccc(Cl)cc34)nc2n1
IC50 [1]: 4890 nM
